Test results from ChEMBL document CHEMBL1136806, “Synthesis and in vitro and in vivo antimalarial activity of N1-(7-chloro-4-quinolyl)-1,4-bis(3-aminopropyl)piperazine derivatives” (J Med Chem, 2003).

Legend:
MRC5 [1] = assay: Cytotoxicity was tested on human diploid embryonic lung cell line (MRC-5) (in vitro); assay type: functional
Plasmodium falciparum [2] = assay: In vitro antimalarial activity against Plasmodium falciparum FcB1; assay type: functional, organism-based
Summary of the method: (§1)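 Asynchronous P. falciparum FcB1 cultures in human erythrocytes (0.5% parasitemia, 1% hematocrit) were exposed to serial dilutions for 24 h at 37 °C. [3H]-hypoxanthine was then added. Incorporation was compared with drug-free controls, DMSO ≤0.1%. IC50 came from the concentration–response curve, reported as mean ± SD of three experiments.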

Plasmodium falciparum [3] = assay: Antimalarial activity against Plasmodium falciparum FcB1; assay type: functional, organism-based; summary of the method: as §1
MRC5 [4] = assay: Cytotoxicity of compound was tested on human diploid embryonic lung cell line (MRC-5); assay type: functional
[5] = Partition coefficient was determined by dividing the concentration of compound in 1-octanol by concentration in aqueous phase at pH 5.0; assay type: physicochemical; details: 1-octanol/aqueous phase, read-out: Log D5.0
[6] = Partition coefficient was determined by dividing the concentration of compound in 1-octanol by concentration in aqueous phase at pH 7.4; assay type: physicochemical; details: 1-octanol/aqueous phase, read-out: Log D7.4
[7] = Vacuolar accumulation ratio was determined; assay type: functional
Summary of the method: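 Calculated, not measured: Henderson–Hasselbalch-derived equation using predicted pKa values, assuming vacuolar pH 5.0 and external pH 7.4.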

Structure (SMILES)	IC50 (Plasmodium falciparum [2]) [µM]	logD [6]	CC50 (MRC5 [1]) [µM]	other results
Clc1ccc2c(NCCCN3CCN(CCCNc4ccnc5cc(Cl)ccc45)CC3)ccnc2c1	–	–	–	IC50 (Plasmodium falciparum [3]): 0.023 µM; CC50 (MRC5 [4]): < 1 µM
COc1ccc(C(=O)NCCCN2CCN(CCCNc3ccnc4cc(Cl)ccc34)CC2)cc1	0.0202	–	4	–
CCCCN(CCCC)CCCN1CCN(CCCNc2ccnc3cc(Cl)ccc23)CC1	–	1.92	–	logD [5]: -1.75
CCN(CC)CCCC(C)Nc1ccnc2cc(Cl)ccc12 (stereo not drawn) [CHLOROQUINE]	–	–	–	VAR [7]: 53600; CC50 (MRC5 [4]): 50 µM
Clc1ccc2c(NCCCN3CCN(CCCN(CCc4ccccc4)CCc4ccccc4)CC3)ccnc2c1	0.0262	–	1	–
Clc1ccc2c(NCCCN3CCN(CCCNCc4ccnc5ccccc45)CC3)ccnc2c1	0.0741	–	1.2	–
O=C(NCCCN1CCN(CCCNc2ccnc3cc(Cl)ccc23)CC1)c1cccc(Oc2ccccc2)c1	0.0208	–	5	VAR [7]: 29500
Clc1ccc2c(NCCCN3CCN(CCCNCCc4ccccc4)CC3)ccnc2c1	0.0185	–	5	–
O=C(NCCCN1CCN(CCCNc2ccnc3cc(Cl)ccc23)CC1)c1ccc([N+](=O)[O-])cc1	–	> 2.78	–	logD [5]: 0.31
Clc1ccc2c(NCCCN3CCN(CCCN(CC4CC4)CC4CC4)CC3)ccnc2c1	–	1.16	–	logD [5]: < -2.78
O=C(NCCCN1CCN(CCCNc2ccnc3cc(Cl)ccc23)CC1)C1CC1	–	> 2.78	–	logD [5]: -0.23

The next lines start with results.

IC50 (Plasmodium falciparum [2]) [µM]	logD [6]	Structure (SMILES)	CC50 (MRC5 [1]) [µM]	other results
0.0674	–	O=C(Cc1ccccc1)NCCCN1CCN(CCCNc2ccnc3cc(Cl)ccc23)CC1	4	–
0.0096	–	COc1ccc(CN(CCCN2CCN(CCCNc3ccnc4cc(Cl)ccc34)CC2)Cc2ccc(OC)cc2)cc1	1	–
–	1.06	CCCC(=O)NCCCN1CCN(CCCNc2ccnc3cc(Cl)ccc23)CC1	–	–
